Tests used:
Cannabinoid receptor 2 [1] = target: T1, Cannabinoid receptor 2 (Homo sapiens, UniProt P34972); test: Displacement of [3H]CP-55,940 from human recombinant CB2 receptor expressed in HEK293 cell membranes
Cannabinoid receptor 1 [2] = target: T2, Cannabinoid receptor 1 (Homo sapiens, UniProt P21554); test: Displacement of [3H]CP-55,940 from human recombinant CB1 receptor expressed in HEK293 cell membranes
Homo sapiens [3] = species: Homo sapiens; test: Selectivity index, ratio of Ki for human recombinant CB2 receptor to Ki for human recombinant CB1 receptor
Homo sapiens [4] = species: Homo sapiens; test: Selectivity index, ratio of Ki for human recombinant CB1 receptor to Ki for human recombinant CB2 receptor
[5] = Inhibition of MGL in African green monkey COS7 cells cytosolic fraction assessed as reduction in 2-arachidonoyl-[3H]-glycerol hydrolysis by scintillation counting method; format: cell-based, Chlorocebus aethiops; settings: cos-7
COS-7 [6] = test: Inhibition of MGL in African green monkey COS7 cells cytosolic fraction assessed as reduction in 2-arachidonoyl-[3H]-glycerol hydrolysis at 50 uM by scintillation counting method; format: cell-based; settings: Chlorocebus aethiops
Cannabinoid receptor 2 [7] = target: T1, Cannabinoid receptor 2; test: Agonist activity at human recombinant CB2 receptor expressed in CHO cell membranes by [35S]GTPgammaS binding assay; format: functional
In short: (§1)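 Membranes from CHO cells stably expressing human CB1 or CB2, 50 µg protein per well, in Tris buffer with 100 mM NaCl, 5 mM MgCl2, 1 mM DTT, 1 mM EDTA, 0.1% BSA, pH 7.4. Incubated 60 min at 30°C with 0.1 nM [35S]GTPγS, 30 µM GDP and compound in DMSO. Nonspecific binding defined with 30 µM GTPγS. Filtration and scintillation counting. Percent change relative to DMSO control, n=6. EC50/Emax from sigmoidal fit.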

Cannabinoid receptor 2 [8] = target: T1, Cannabinoid receptor 2; test: Agonist activity at human recombinant CB2 receptor expressed in CHO cell membranes assessed as stimulation of [35S]GTPgammaS binding relative to basal level; format: functional; in short: as §1
Cannabinoid receptor 1 [9] = target: T2, Cannabinoid receptor 1; test: Agonist activity at human recombinant CB1 receptor expressed in CHO cell membranes assessed as stimulation of [35S]GTPgammaS binding relative to basal level; format: functional; in short: as §1
[10] = target: T3, Fatty-acid amide hydrolase 1 (Rattus norvegicus, UniProt P97612); test: Inhibition of FAAH in rat brain membranes assessed as reduction in [14C] anandamide hydrolysis by scintillation counting method; format: cell membranes, Membrane
T3 sequence (P97612 whole entry): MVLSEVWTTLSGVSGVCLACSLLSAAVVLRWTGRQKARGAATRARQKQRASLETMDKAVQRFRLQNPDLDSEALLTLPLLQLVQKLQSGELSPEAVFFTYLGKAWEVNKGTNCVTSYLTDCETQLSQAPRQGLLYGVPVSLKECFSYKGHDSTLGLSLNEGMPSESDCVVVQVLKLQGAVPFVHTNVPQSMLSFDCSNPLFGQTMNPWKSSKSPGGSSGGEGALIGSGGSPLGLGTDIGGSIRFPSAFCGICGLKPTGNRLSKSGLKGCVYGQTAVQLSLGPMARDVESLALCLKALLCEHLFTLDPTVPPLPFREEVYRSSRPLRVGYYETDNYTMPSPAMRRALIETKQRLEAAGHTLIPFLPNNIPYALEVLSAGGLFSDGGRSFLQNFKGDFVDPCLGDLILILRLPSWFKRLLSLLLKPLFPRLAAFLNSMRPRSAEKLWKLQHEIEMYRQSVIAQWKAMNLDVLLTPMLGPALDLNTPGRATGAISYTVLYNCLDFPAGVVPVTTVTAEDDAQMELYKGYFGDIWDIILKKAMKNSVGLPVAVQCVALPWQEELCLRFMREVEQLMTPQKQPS

[11] = target: T4, Fatty-acid amide hydrolase 1 (Rattus norvegicus) (UniProt P97612); test: Inhibition of FAAH in rat brain membranes assessed as reduction in [14C] anandamide hydrolysis at 10 uM by scintillation counting method; format: cell membranes; settings: Membrane
T4 sequence (whole entry): T3 sequence (P97612 whole entry)

COS-7 [12] = test: Inhibition of MGL in African green monkey COS7 cells cytosolic fraction assessed as reduction in 2-arachidonoyl-[3H]-glycerol hydrolysis at 10 uM by scintillation counting method; format: cell-based; settings: Chlorocebus aethiops
[13] = Cytotoxicity against mouse NIH/3T3 cells after 24 hrs by neutral red assay; format: cell-based; settings: NIH3T3, 24 h
In short: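 NIH3T3 mouse fibroblasts in DMEM with 10% FCS were seeded and after 24 h exposed to compound in DMSO (5-200 µM, six replicates) for 24 h. Viability measured by neutral red uptake (3 h dye incubation, then acetic acid/ethanol extraction). IC50 derived.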

T1 sequence (P34972 whole entry): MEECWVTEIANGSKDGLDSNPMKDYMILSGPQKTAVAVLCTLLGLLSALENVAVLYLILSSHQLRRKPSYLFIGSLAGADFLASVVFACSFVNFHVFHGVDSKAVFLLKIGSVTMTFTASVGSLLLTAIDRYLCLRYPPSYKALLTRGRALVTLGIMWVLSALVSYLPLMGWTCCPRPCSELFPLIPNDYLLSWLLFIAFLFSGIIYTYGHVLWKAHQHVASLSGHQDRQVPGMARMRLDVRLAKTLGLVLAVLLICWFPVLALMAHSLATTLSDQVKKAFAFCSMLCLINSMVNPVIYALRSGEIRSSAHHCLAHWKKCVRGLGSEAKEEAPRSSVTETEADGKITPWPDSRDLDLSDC
T2 sequence (P21554 whole entry): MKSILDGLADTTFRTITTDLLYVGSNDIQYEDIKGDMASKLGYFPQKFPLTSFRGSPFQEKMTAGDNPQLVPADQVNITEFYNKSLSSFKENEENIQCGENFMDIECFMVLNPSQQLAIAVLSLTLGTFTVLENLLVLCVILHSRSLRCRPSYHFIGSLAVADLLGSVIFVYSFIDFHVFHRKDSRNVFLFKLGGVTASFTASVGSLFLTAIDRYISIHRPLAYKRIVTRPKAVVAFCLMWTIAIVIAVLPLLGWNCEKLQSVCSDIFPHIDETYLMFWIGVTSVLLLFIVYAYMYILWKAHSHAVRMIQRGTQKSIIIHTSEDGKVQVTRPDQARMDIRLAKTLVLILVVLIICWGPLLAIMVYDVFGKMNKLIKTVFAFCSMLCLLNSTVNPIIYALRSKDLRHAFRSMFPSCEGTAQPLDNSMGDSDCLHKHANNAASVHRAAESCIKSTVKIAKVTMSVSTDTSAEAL

SMILES	Ki (Cannabinoid receptor 2 [1])	Ki (Cannabinoid receptor 1 [2])	Ratio Ki (Homo sapiens [3])	Ratio Ki (Homo sapiens [4])	other results
CCCCCCc1ccc(O)cc1OCCCCCCCCCCCNC(=O)C1CC1	250 nM	900 nM	0.28	3.6	
CCCCCCC(C)(C)c1cc(O)cc(OCCCCCCCC(=O)NC(CO)CO)c1	815 nM	178 nM	4.6	0.22	
CCCCCCC(C)(C)c1cc(O)cc(OCCCCCCCCCCC(=O)N[C@H](C)CO)c1	21.2 nM	132 nM	0.16	6.24	
CCCCCCC(C)(C)c1cc(O)cc(OCCCCCCCCCN2C(=O)c3ccccc3C2=O)c1					IC50 [5]: > 50000 nM; Imax (COS-7 [6]): 18.8%
CCCCCc1cc(O)cc(OCCCCCCCCCCC(=O)Nc2ccccc2)c1	128 nM	> 10000 nM	< 0.01	> 78.2	EC50 (Cannabinoid receptor 2 [7]): 701 nM; Emax (Cannabinoid receptor 2 [8]): -14.4%
C=CCNC(=O)CCCCCCCCCCOc1cc(O)cc(CCCCC)c1	16.4 nM	136 nM	0.12	8.31	
CCCCCc1cc(O)cc(OCCCCCCCCCN[C@H](C)CO)c1	1520 nM	1060 nM	1.43	0.7	
CCCCCc1cc(O)cc(OCCCCCCCC(=O)N[C@H](C)CO)c1	119 nM	12.8 nM	9.32	0.11	
CCCCCCC(C)(C)c1ccc([C@@H]2C[C@H](O)CC[C@H]2CCCO)c(O)c1					Emax (Cannabinoid receptor 1 [9]): 72.1%; Emax (Cannabinoid receptor 2 [8]): 66.5%
CCCCCc1cc(O)cc(OCCCCCCCCCCC(=O)NN2CCCCC2)c1	678 nM	1780 nM	0.38	2.63	IC50 [5]: > 10000 nM; IC50 [10]: > 10000 nM; Imax [11]: 41%; Imax (COS-7 [12]): 41.6%
CCCCCc1cc(O)cc(OCCCCCCCCCCC(=O)NC23CC4CC(CC(C4)C2)C3)c1	> 10000 nM	> 10000 nM			
CCCCCCc1ccc(O)cc1OCCCCCCCCCCCN1C(=O)c2ccccc2C1=O					IC50 [5]: > 50000 nM; Imax (COS-7 [6]): 16.3%
CCCCCc1cc(O)cc(OCCCCCCCCCCCCNC2CC2)c1	> 10000 nM	830 nM	> 12.1	< 0.08	
CCCCCc1cc(O)cc(OCCCCCCCCCCC(=O)NCc2ccccc2)c1	202 nM	> 10000 nM	< 0.02	> 49.5	
CCCCCc1cc(O)cc(OCCCCCCCCCCCNC(=O)C2CC2)c1	460 nM	2770 nM	0.17	6.02	
CCCCCc1cc(O)cc(OCCCCCCCCCCCN2C(=O)c3ccccc3C2=O)c1					IC50 [5]: > 50000 nM; Imax (COS-7 [6]): 15.9%
C=CCNCCCCCCCCCCCOc1cc(O)cc(CCCCC)c1	1850 nM	1140 nM	1.62	0.62	
CCCCCCC(C)(C)c1cc(O)cc(OCCCCCCCCCCC(=O)NC23CC4CC(CC(C4)C2)C3)c1	> 10000 nM	> 10000 nM			
CCCCCCc1ccc(O)cc1OCCCCCCCCCCC(=O)NC(CO)CO	2370 nM	> 10000 nM	< 0.24	> 4.22	

SMILES	Ki (Cannabinoid receptor 2 [1])	Ki (Cannabinoid receptor 1 [2])	Ratio Ki (Homo sapiens [3])	Ratio Ki (Homo sapiens [4])	other results
CCCCCc1cc(O)cc(OCCCCCCCCCCC(=O)N[C@H](C)CO)c1	97.2 nM	264 nM	0.37	2.72	
CCCCCCc1c(O)cccc1OCCCCCCCCCCC(=O)NC12CC3CC(CC(C3)C1)C2	> 10000 nM	> 10000 nM			
CCCCCCc1ccc(OCCCCCCCCCCC(=O)NC(CO)CO)cc1O	> 10000 nM	> 10000 nM			
CCCCCCc1ccc(OCCCCCCCCCCCNC(=O)C2CC2)cc1O	> 10000 nM	> 10000 nM			
CCCCCc1cc(O)cc(OCCCCCCCCCN2C(=O)c3ccccc3C2=O)c1					IC50 [5]: > 50000 nM; Imax (COS-7 [6]): 16.8%
CCCCCCc1ccc(OCCCCCCCCCCC(=O)NC23CC4CC(CC(C4)C2)C3)cc1O	> 10000 nM	> 10000 nM			
CCCCCc1cc(O)cc(OCCCCCCCCCCC(=O)NC(CO)CO)c1	540 nM	> 10000 nM	< 0.05	> 18.5	
CCCCCCC(C)(C)c1cc(O)cc(OCCCCCCCCCCCNC(=O)C2CC2)c1	650 nM	2070 nM	0.31	3.18	
CCCCCCC(C)(C)c1cc(O)cc(OCCCCCCCC(=O)NCC(F)(F)F)c1	27.9 nM	397 nM	0.07	14.2	
CCCCCc1cc(O)cc(OCCCCCCCCCCCNC2CC2)c1	1890 nM	2080 nM	0.91	1.1	
CCCCCCC(C)(C)c1cc(O)cc(OCCCCCCCC(=O)NC23CC4CC(CC(C4)C2)C3)c1	> 10000 nM	> 10000 nM			
CCCCCCC(C)(C)c1cc(O)cc(OCCCCCCCCCCC(=O)NC(CO)CO)c1	230 nM	1890 nM	0.12	8.22	
CCCCCc1cc(O)cc(OCCCCCCCCCCC(=O)NCC(F)(F)F)c1	96.3 nM	438 nM	0.22	4.55	
CCCCCCc1ccc(OCCCCCCCCCCCN2C(=O)c3ccccc3C2=O)cc1O					IC50 [5]: > 50000 nM; Imax (COS-7 [6]): 14.3%
CCCCCCC(C)(C)c1cc(O)cc(OCCCCCCCCCCCN2C(=O)c3ccccc3C2=O)c1					IC50 [5]: > 50000 nM; Imax (COS-7 [6]): 14.4%
CCCCCc1cc(O)cc(OCCCCCCCCCCCNCc2ccccc2)c1	830 nM	1240 nM	0.67	1.49	
CCCCCc1cc(O)cc(OCCCCCCCCCCC(=O)NN(C)C)c1	183 nM	845 nM	0.22	4.63	IC50 [5]: > 10000 nM; IC50 [10]: > 10000 nM; Imax [11]: 28.2%; Imax (COS-7 [12]): 42.9%
CCCCCCC(C)(C)c1cc(O)cc(OCCCCCCCC(=O)N[C@H](C)CO)c1	50.2 nM	17.2 nM	2.92	0.34	IC50 [13]: 69000 nM

Source: ChEMBL document CHEMBL3351868, “Structure-affinity relationships and pharmacological characterization of new alkyl-resorcinol cannabinoid receptor ligands: Identification of a dual cannabinoid receptor/TRPA1 channel agonist” (Bioorg Med Chem, 2014)
